# Results from PubChem BioAssay AID602134 (Broad Institute, 2011).
# Activity calls are given as the source filed them.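 The calls were made as follows: active = falling transferrin uptake with a fitted half-maximal potency at or below twice the top valid tested dose; inconclusive = flat fit with a 30 to 70% drop, or poor fit; inactive = the rest.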
# Experiment: transferrin endocytosis inhibition in mSR-BI cells, dose response, selectivity assay for SR-BI HDL uptake inhibitor project, imaging, Alexa594-transferrin, dry powder (AID 602134)
# Settings: series mostly up to 35 µM
# Procedure, shortened: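 Reagent: Alexa-594-labelled transferrin at 30 µg/mL final. Test system: mSR-BI cells. Times: transferrin uptake 30 min at 37 °C, stopped on ice. Read-out basis: normalized percent of cells with above-threshold perinuclear transferrin. Buffer or medium: serum-free DMEM with 1% BSA after serum wash. Measured by: high-content fluorescence imaging of Alexa-594 transferrin, DAPI nuclear stain.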
smiles,measurement,value
CC1CCC/C=C/C2CC(O)CC2C(O)/C=C\C(=O)O1 (stereo unspecified),outcome,inactive
